Test results: ChEMBL document CHEMBL1125384, “Inhibitors of sterol synthesis. 3 beta,25-dihydroxy-5 alpha-cholest-8(14)-en-15-one, an active metabolite of 3 beta-hydroxy-5 alpha-cholest-8(14)-en-15-one” (J Med Chem, 1992)

What was measured:
[1] = biological target: T1, 3-hydroxy-3-methylglutaryl-coenzyme A reductase (Homo sapiens) (UniProt P04035); test: % control of HMG-CoA reductase activity in CHO-K1 cells at a concentration of 1.0 uM; type: cell-based; conditions: Cricetulus griseus
T1 sequence (whole entry): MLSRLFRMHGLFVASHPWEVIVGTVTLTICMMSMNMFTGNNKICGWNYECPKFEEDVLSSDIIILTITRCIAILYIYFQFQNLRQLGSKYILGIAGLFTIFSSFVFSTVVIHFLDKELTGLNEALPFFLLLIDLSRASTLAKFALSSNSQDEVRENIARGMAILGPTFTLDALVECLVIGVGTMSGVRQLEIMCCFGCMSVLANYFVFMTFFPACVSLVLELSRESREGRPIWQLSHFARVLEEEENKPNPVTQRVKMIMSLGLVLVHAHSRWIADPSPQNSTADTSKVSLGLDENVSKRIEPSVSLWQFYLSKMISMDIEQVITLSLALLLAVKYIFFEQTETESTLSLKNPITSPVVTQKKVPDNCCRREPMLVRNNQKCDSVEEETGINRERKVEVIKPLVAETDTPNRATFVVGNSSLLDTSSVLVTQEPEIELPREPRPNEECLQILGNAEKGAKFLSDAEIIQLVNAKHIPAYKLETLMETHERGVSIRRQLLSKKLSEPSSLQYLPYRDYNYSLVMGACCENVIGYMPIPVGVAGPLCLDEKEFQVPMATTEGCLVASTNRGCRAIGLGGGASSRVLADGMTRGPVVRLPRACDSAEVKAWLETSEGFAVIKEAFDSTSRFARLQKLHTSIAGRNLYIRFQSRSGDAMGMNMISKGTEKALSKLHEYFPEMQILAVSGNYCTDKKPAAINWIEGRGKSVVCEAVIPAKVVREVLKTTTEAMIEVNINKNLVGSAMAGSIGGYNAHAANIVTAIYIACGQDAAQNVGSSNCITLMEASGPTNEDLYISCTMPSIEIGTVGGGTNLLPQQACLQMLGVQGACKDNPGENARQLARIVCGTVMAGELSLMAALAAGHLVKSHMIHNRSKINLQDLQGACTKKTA
Method in brief: (§1)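 CHO-K1 cells were exposed to the sterol at 0.0–2.5 μM. HMG-CoA reductase specific activity was measured in pmol min⁻¹ mg⁻¹ protein and expressed as % of the activity in sterol-free control cells. Assays were run in triplicate, with variation given as SD.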

[2] = biological target: T1, 3-hydroxy-3-methylglutaryl-coenzyme A reductase (Homo sapiens); test: % control of HMG-CoA reductase activity in CHO-K1 cells at a concentration of 0.5 uM; type: cell-based; conditions: Cricetulus griseus; method in brief: as §1
[3] = biological target: T1, 3-hydroxy-3-methylglutaryl-coenzyme A reductase (Homo sapiens); test: % control of HMG-CoA reductase activity in CHO-K1 cells at a concentration of 2.5 uM; type: cell-based; conditions: Cricetulus griseus; method in brief: as §1
[4] = biological target: T1, 3-hydroxy-3-methylglutaryl-coenzyme A reductase (Homo sapiens); test: % control of HMG-CoA reductase activity in CHO-K1 cells at a concentration of 0.25 uM; type: cell-based; conditions: Cricetulus griseus; method in brief: as §1
[5] = biological target: 3-hydroxy-3-methylglutaryl-coenzyme A reductase (Cricetulus griseus) (UniProt P00347); test: % control of HMG-CoA reductase activity in CHO-K1 cells at a concentration of 0.1 uM
Chain of 3-hydroxy-3-methylglutaryl-coenzyme A reductase (Cricetulus griseus) (P00347 whole entry, looked up): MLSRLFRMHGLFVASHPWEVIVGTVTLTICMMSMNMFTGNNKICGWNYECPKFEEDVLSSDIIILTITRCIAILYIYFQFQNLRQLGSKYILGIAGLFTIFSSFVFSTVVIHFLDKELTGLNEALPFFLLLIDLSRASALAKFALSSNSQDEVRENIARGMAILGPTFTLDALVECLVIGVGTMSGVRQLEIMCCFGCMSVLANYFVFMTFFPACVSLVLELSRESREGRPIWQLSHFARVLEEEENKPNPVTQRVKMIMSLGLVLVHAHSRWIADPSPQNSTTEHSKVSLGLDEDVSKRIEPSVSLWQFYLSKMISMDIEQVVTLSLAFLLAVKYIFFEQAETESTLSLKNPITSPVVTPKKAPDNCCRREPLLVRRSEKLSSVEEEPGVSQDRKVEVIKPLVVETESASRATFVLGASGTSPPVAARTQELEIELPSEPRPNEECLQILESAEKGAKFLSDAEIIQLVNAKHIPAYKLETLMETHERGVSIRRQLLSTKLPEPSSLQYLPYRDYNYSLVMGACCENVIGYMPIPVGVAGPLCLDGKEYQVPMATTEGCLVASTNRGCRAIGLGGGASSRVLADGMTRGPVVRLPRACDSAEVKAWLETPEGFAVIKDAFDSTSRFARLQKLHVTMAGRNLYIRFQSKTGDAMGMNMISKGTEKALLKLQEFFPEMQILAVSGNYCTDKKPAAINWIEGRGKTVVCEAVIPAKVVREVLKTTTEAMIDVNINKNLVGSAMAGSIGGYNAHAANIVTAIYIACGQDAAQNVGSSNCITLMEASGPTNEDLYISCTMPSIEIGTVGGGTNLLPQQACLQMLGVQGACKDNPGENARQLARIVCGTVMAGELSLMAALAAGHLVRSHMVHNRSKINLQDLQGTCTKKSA

[6] = biological target: 3-hydroxy-3-methylglutaryl-coenzyme A reductase (Cricetulus griseus) (UniProt P00347); test: % control of HMG-CoA reductase activity in CHO-K1 cells at a concentration of 0.0 uM

Control [1] [%]	Control [2] [%]	Control [3] [%]	Control [4] [%]	Control [5] [%]	Control [6] [%]	SMILES
34.2	32.2	21.5	33.5	63.4	100	C[C@H](CCCC(C)(C)O)C1CC(=O)C2=C3CCC4CC(O)CCC4(C)C3CCC21C (some centres not stated)
35.8	42.2	24.4	52.1	61.9	100	CC(C)CCC[C@@H](C)[C@H]1CC(=O)C2=C3CC[C@H]4C[C@@H](O)CC[C@]4(C)[C@H]3CC[C@@]21C
